Data: ChEMBL document CHEMBL1955795, “Efficient synthesis and biological evaluation of proximicins A, B and C” (Bioorg Med Chem, 2012)
Converted amounts (≈) assume the structure as drawn. The source made the active and inactive calls. No cut-off for these calls is given here.

Legend:
Staphylococcus aureus [1] = assay: Antimicrobial activity against Staphylococcus aureus […] after 24 hrs by MTT assay; type: functional
Outline: (§1)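 Broth microdilution MIC in cation-adjusted Mueller-Hinton broth adjusted to 20 mg/L Ca²⁺ and 10 mg/L Mg²⁺. Strains grown on nutrient agar 24 h at 37 °C before testing. Inoculum of 5 × 10⁵ cfu prepared in normal saline against a 0.5 McFarland standard, added to wells and incubated at 37 °C. MTT (5 mg/mL methanolic solution) added for 20 min. Yellow-to-dark-blue colour change indicated growth. MIC = lowest concentration with no growth.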

Staphylococcus aureus [2] = assay: Antimicrobial activity against epidemic methicillin-resistant Staphylococcus aureus 16 after 24 hrs by MTT assay; type: functional; conditions: Staphylococcus aureus, 16, 24 h; outline: as §1
Staphylococcus aureus [3] = assay: Antimicrobial activity against Staphylococcus aureus SA 1199B over-expressing NorA MDR efflux pump after 24 hrs by MTT assay; type: functional; outline: as §1
Jurkat [4] = assay: Induction of apoptosis in human Jurkat 16 cells assessed as DNA fragments release from apoptotic nuclei at 20 ug/ml after 24 hrs by propidium iodide based flow cytometry analysis; type: functional, cell-based
Outline: (§2)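 Cells grown in RPMI with 10% FCS and penicillin/streptomycin at 37 °C, 5% CO2. Treated 24 h at 20 µg/mL. Apoptotic DNA fragmentation measured as propidium iodide fluorescence by flow cytometry, reported as percentage of degraded DNA.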

L1236 [5] = assay: Induction of apoptosis in human L1236 cells assessed as DNA fragments release from apoptotic nuclei at 20 ug/ml after 24 hrs by propidium iodide based flow cytometry analysis; type: functional, cell-based; outline: as §2
Jurkat [6] = assay: Induction of apoptosis in human Jurkat 16 cells assessed as DNA fragments release from apoptotic nuclei after 48 hrs by propidium iodide based flow cytometry analysis; type: functional, cell-based
Outline: (§3)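 Cells grown in RPMI with 10% FCS and penicillin/streptomycin at 37 °C, 5% CO2. Plated in duplicate and treated 48 h with increasing concentrations. DNA released from apoptotic nuclei stained with propidium iodide. Percentage DNA fragmentation quantified by flow cytometry.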

Staphylococcus aureus [7] = assay: Antimicrobial activity against epidemic methicillin-resistant Staphylococcus aureus 15 after 24 hrs by MTT assay; type: functional; conditions: Staphylococcus aureus, 15, 24 h; outline: as §1
Enterococcus faecalis = assay: Antimicrobial activity against Enterococcus faecalis NCTC 12697 after 24 hrs by MTT assay; type: functional; conditions: NCTC 12697, 24 h
Outline: (§4)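 Broth microdilution MIC in cation-adjusted Mueller-Hinton broth supplemented to 20 mg/L Ca2+ and 10 mg/L Mg2+. Strains grown on nutrient agar 24 h at 37 °C. Inoculum of 5 × 10⁵ cfu set in normal saline against a 0.5 McFarland standard. Plates incubated at 37 °C, then MTT (5 mg/mL methanolic, 20 µL) added for 20 min. MIC taken as the lowest concentration with no yellow-to-blue colour change.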

Escherichia coli = assay: Antimicrobial activity against Escherichia coli NCTC 10418 after 24 hrs by MTT assay; type: functional; conditions: NCTC 10418, 24 h; outline: as §4
Jurkat [8] = assay: Induction of apoptosis in human Jurkat 16 cells assessed as DNA fragments release from apoptotic nuclei at 50 ug/ml after 48 hrs by propidium iodide based flow cytometry analysis; type: functional, cell-based; outline: as §3
L1236 [9] = assay: Induction of apoptosis in human L1236 cells assessed as DNA fragments release from apoptotic nuclei at 50 ug/ml after 48 hrs by propidium iodide based flow cytometry analysis; type: functional, cell-based; outline: as §3
[10] = Cytotoxicity against human U87MG cells after 48 hrs by MTT assay; type: functional, cell-based, U-87MG ATCC; conditions: U-87 MG
Outline: (§5)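 U-87 MG cells in MEM and MDA-MB-231 cells in DMEM, each with 10% FBS, L-glutamine, non-essential amino acids and sodium pyruvate, kept at 5% CO2. Log-phase cells exposed to increasing drug concentrations for 24 h, then grown in fresh medium for a further 48 h. MTT added for 4 h, formazan dissolved in DMSO, absorbance read. Viability normalised to untreated wells after subtracting Triton-treated wells. IC50 derived.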

MDA-MB-231 = assay: Cytotoxicity against human MDA-MB-231 cells after 48 hrs by MTT assay; type: functional, cell-based; conditions: MDA-MB-231, 48 h; outline: as §5

Row | SMILES | MIC (Staphylococcus aureus [1]) | MIC (Staphylococcus aureus [2]) | MIC (Staphylococcus aureus [3]) | Activity (Jurkat [4]) | Activity (L1236 [5]) | Activity (Jurkat [6]) | MIC (Staphylococcus aureus [7]) | MIC (Enterococcus faecalis) | MIC (Escherichia coli) | Activity (Jurkat [8]) | Activity (L1236 [9]) | IC50 [10] | IC50 (MDA-MB-231)
1 | Cn1cc(NC(=O)c2cc(NC(=O)CNC(=N)N)cn2C)cc1C(=O)NCCC(=N)N [NETROPSIN] | 64 µg/mL (≈ 149 µM) | 128 µg/mL (≈ 297 µM) | 16 µg/mL (≈ 37.2 µM) | – | – | – | – | – | – | – | – | – | –
2 | COC(=O)Nc1coc(C(=O)Nc2coc(C(=O)NCCc3ccc(O)cc3)c2)c1 [PROXIMICIN B] | 8 µg/mL (≈ 19.4 µM) | 8 µg/mL (≈ 19.4 µM) | 4 µg/mL (≈ 9.68 µM) | Active | Active | Dose-dependent effect | 8 µg/mL (≈ 19.4 µM) | 4 µg/mL (≈ 9.68 µM) | > 128 µg/mL | – | – | – | –
3 | COC(=O)Nc1coc(C(=O)Nc2coc(C(=O)NCCc3c[nH]c4ccccc34)c2)c1 [PROXIMICIN C] | > 256 µg/mL | > 256 µg/mL | > 256 µg/mL | – | – | – | > 128 µg/mL | > 128 µg/mL | > 128 µg/mL | Active | inactive | 12.7 µg/mL (≈ 29.1 µM) | 11.4 µg/mL (≈ 26.1 µM)
4 | CN(C)[C@@H]1C(O)=C(C(N)=O)C(=O)[C@@]2(O)C(O)=C3C(=O)c4c(O)cccc4[C@@](C)(O)[C@H]3C[C@@H]12 [TETRACYCLINE] | 0.5 µg/mL (≈ 1.13 µM) | 0.5 µg/mL (≈ 1.13 µM) | 0.25 µg/mL (≈ 0.563 µM) | – | – | – | 0.12 µg/mL (≈ 0.27 µM) | 4 µg/mL (≈ 9 µM) | 0.12 µg/mL (≈ 0.27 µM) | – | – | – | –
